From PubChem BioAssay
TLR4-MyD88 BLA: blocks binding of human TLR4 to MyD88. inhibition, % at 8.4 µM. O00206+Q99836. hit rate 0.18% among 200,000. HeLa CL3-4 TLR4/MyD88 BLA complementation, FRET ratio; in the data active = inhibition above about 25%;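 also: 0% = vehicle and 100% = reference inhibitor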
ABHD5-PLIN5 inh: ABHD5-PLIN5 protein interaction inhibition; AID 602281; inhibition, % at 4 µM; hit rate 0.78% among 360,000; Split G. princeps luciferase complementation, luminescence, 4 h; Q00G26+Q8WTS1;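 active = inhibition above the mean inhibition across every tested compound plus 3 SD, cut at about 22% in these data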;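 also: 0% = DMSO only wells and the 100% control is not disclosed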
Target sequence (Q00G26 whole entry, looked up): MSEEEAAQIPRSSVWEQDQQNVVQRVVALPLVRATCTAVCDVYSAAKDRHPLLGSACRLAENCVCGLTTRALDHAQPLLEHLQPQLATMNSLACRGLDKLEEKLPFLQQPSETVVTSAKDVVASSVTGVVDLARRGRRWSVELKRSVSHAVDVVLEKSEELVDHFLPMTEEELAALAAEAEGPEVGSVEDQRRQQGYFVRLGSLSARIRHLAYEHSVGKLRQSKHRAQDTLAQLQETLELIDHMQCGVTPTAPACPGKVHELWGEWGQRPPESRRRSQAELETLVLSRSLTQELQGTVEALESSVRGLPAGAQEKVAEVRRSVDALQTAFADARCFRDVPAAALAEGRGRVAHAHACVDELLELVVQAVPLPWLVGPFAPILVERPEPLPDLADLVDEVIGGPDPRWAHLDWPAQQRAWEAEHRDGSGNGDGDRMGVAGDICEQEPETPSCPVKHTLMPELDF
Target sequence (Q8WTS1 whole entry, looked up): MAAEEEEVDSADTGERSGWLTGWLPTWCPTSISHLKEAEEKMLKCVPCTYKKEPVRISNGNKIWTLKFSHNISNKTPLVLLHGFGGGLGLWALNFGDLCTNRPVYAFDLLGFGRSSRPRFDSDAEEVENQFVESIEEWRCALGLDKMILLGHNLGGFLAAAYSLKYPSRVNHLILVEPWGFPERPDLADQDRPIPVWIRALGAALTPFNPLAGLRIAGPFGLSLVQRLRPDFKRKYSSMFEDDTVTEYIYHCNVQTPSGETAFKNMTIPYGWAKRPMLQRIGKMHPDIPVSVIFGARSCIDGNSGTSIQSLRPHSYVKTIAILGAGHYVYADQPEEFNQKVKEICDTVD
NOD2 RIPK2 PPI: blocks binding of human NOD2 to RIPK2 | hit rate 0.38% among 360,000 | inhibition, % at 4.98 µM | AID 624267 | O43353 | CHO BLA complementation NOD2-RIPK2, CCF4 ratio; in the data active = inhibition above about 21%;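 also: 0% = vehicle only and 100% = reference blocker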
Dynein cargo inh: blocks dynein driven cargo transport along microtubules; AID 1381; 3617.4 mouse cells, GR-EGFP nuclear translocation imaging; test concentration mostly 20 µM; stimulated with dexamethasone, 1 µM; hits give low values; hit rate 0.47% among 220,000; z-score, hits read low;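 active = plate z-score of nuclear minus cytoplasmic receptor signal below a set negative limit, without overly bright fluorescence or cell loss, cut at about -3.5 in these data, passing the limit was not always enough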;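 also: z-score of nuclear minus cytoplasmic ring GR-EGFP intensity difference per well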
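Also added: dexamethasone, 1.0 µM final. Medium: tet-free, stripped-serum medium. Detection: fixed, Hoechst-stained cells imaged at 10x for EGFP. Read-out: nuclear-to-cytoplasmic GR-EGFP distribution per well. Times: induction 48 h, compound 1 h, agonist 30 min.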
TLR9-MyD88 inh: inhibitors of human TLR9-MyD88 binding. hit rate 0.21% among 340,000. inhibition, % at 4.98 µM. CHO BLA complementation TLR9-MyD88, CCF4 FRET ratio. Q9NR96+Q99836;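 active = inhibition above the mean over all tested compounds plus 3 SD, cut at about 21% in these data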;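 also: 0% = DMSO only wells and 100% = clavulanate BLA inhibitor control wells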
B2AR ag: agonists of human beta-2 adrenergic receptor inducing internalization; response, % (no concentration beside the values); hit rate 0.43% among 340,000; P07550; Am2.2-beta2AR cells, FAP receptor internalization, flow cytometry; AID 504454;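 active = response above a set limit, near 3 SD of response in nonfluorescent compounds, cut at about 42% in these data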
Beta2AR ag CP1: agonists of human beta-2 adrenergic receptor | Am2.2-beta2AR cells, FAP surface receptor, flow cytometry; hits give low values | AID 540358 | shares compounds with B2AR ag | hit rate 25% among 1,100 | percent response (surface receptor), % at 10 µM;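 active = surface receptor percent response at or below 58%, roughly 3 SD from nonfluorescent compounds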
B2AR FAP counter: fluorescence artifact in beta-2AR agonist FAP counterscreen. shares compounds with B2AR ag. Am2.2 cells, FAP fluorogen flow cytometry; hits give low values. calls only at 10 µM. 1,100 tested, under 10 active. AID 588765;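 active = percent response below a set limit in fluorescence channel 1 and below 50% in channel 8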
* = called active by the depositor. Hits are enriched below; roughly 1.6% of the tested compounds scored in any of these assays.

CNc1ccc(Br)cc(C(=O)/C=C/c2ccc(OC)cc2)c1=O was read as TLR4-MyD88 BLA 9, ABHD5-PLIN5 inh 12, NOD2 RIPK2 PPI -9, Dynein cargo inh -0.46, TLR9-MyD88 inh 6 and B2AR ag -6.
`NC(=O)CC(NC(=O)Cc1ccc(Br)cc1)c1ccc(N2CCN(c3ccccn3)CC2)c([N+](=O)[O-])c1` (configuration not stated) gave ABHD5-PLIN5 inh 4, NOD2 RIPK2 PPI 3, TLR9-MyD88 inh -69, B2AR ag 63*, Beta2AR ag CP1 89 and B2AR FAP counter inactive.
`O=C(OCc1nnc(-c2ccccc2)o1)c1ccc(CO)cc1` gave TLR4-MyD88 BLA 0, ABHD5-PLIN5 inh 0, NOD2 RIPK2 PPI -2, Dynein cargo inh 0.16, TLR9-MyD88 inh 4, B2AR ag -12, Beta2AR ag CP1 98 and B2AR FAP counter inactive.
For O=C(Nc1ccc2oc(-c3ccccc3F)nc2c1)c1ccc2c(c1)OCCO2 the results were TLR4-MyD88 BLA 3, ABHD5-PLIN5 inh -6, NOD2 RIPK2 PPI -6, Dynein cargo inh 0.65, TLR9-MyD88 inh -9, B2AR ag 23, Beta2AR ag CP1 88 and B2AR FAP counter inactive.
Screening CCC(CC)C(=O)Nc1cc(OC)c(OC)cc1C(=O)O returned TLR4-MyD88 BLA -10, ABHD5-PLIN5 inh 3, NOD2 RIPK2 PPI -7, Dynein cargo inh 0.15, TLR9-MyD88 inh 0, B2AR ag 92*, Beta2AR ag CP1 99 and B2AR FAP counter inactive.
Screening O=C(C[C@H]1C/C=C\CC[C@H](Cc2ccc(F)cc2)C(=O)OC[C@H]2CCCN2C1=O)N[C@@H](CO)Cc1ccccc1 returned ABHD5-PLIN5 inh 14, NOD2 RIPK2 PPI 5, TLR9-MyD88 inh -9 and B2AR ag -2.
For COC(=O)/C=C1/SC(=NC(=O)c2ccc(OC)cc2)NC1=O the results were ABHD5-PLIN5 inh -12, NOD2 RIPK2 PPI 11, TLR9-MyD88 inh -1 and B2AR ag 11.
Screening Cc1cc(C)n(CC(=O)NNC(=O)c2ccc(NC(=O)CC#N)cc2)n1 returned ABHD5-PLIN5 inh 2, NOD2 RIPK2 PPI 11, TLR9-MyD88 inh -5 and B2AR ag -13.
Screening CCOC(=O)Cn1c(COc2ccccc2OC)[n+](C)c2ccccc21 returned ABHD5-PLIN5 inh 2, NOD2 RIPK2 PPI -12 and B2AR ag -4.
Screening COc1ccccc1C(CCNCc1ccc(N(C)C)cc1)c1ccc(OC(C)C)cc1 (configuration not stated) returned ABHD5-PLIN5 inh 1, NOD2 RIPK2 PPI 9, TLR9-MyD88 inh -17, B2AR ag 65*, Beta2AR ag CP1 62 and B2AR FAP counter inactive.
`CC1(C)CC(Cc2cccc(C(F)(F)F)c2)N(C(=O)OC(C)(C)C)C1` (configuration not stated) gave ABHD5-PLIN5 inh 0, NOD2 RIPK2 PPI -4, TLR9-MyD88 inh -9, Beta2AR ag CP1 111 and B2AR FAP counter inactive.
COC(=O)C(C(=O)OC)c1ccccc1NC(=O)OCc1ccccc1 was read as ABHD5-PLIN5 inh 4 and NOD2 RIPK2 PPI -12.
For C=C(CCO)C1=CCN(S(=O)C(C)(C)C)[C@H]1CCO (some centres not stated) the results were ABHD5-PLIN5 inh 2, NOD2 RIPK2 PPI 2, TLR9-MyD88 inh -5 and B2AR ag -2.
`CCCCN(CC)CCNC(=O)c1ccc2c(Cl)c3c(nc2c1)CCC3` gave ABHD5-PLIN5 inh 13, NOD2 RIPK2 PPI 6, TLR9-MyD88 inh 3 and B2AR ag -9.
`C(#Cc1ccccc1)C[N+]1(CC#Cc2ccccc2)CCCC1` gave TLR4-MyD88 BLA 3, ABHD5-PLIN5 inh 1, NOD2 RIPK2 PPI -5, Dynein cargo inh 0.14, TLR9-MyD88 inh 7 and B2AR ag 5.
Screening NS(=O)(=O)c1ccc(NC(=O)c2cccc3cc4ccccc4nc23)cc1 returned ABHD5-PLIN5 inh 2, NOD2 RIPK2 PPI -19, TLR9-MyD88 inh -1 and B2AR ag 11.
`O=C(Nc1ccc(Nc2ccncc2)cc1)c1ccc(Nc2ccnc3ccc([N+](=O)[O-])cc23)cc1` gave ABHD5-PLIN5 inh -5, NOD2 RIPK2 PPI -1, Dynein cargo inh -0.8, TLR9-MyD88 inh -6, B2AR ag 69*, Beta2AR ag CP1 82 and B2AR FAP counter inactive.
COc1ccccc1Nc1nn2c(=O)c3ccc(C(=O)NCc4cccnc4)cc3nc2s1 was read as ABHD5-PLIN5 inh 5, NOD2 RIPK2 PPI -6, TLR9-MyD88 inh 0, B2AR ag 55*, Beta2AR ag CP1 97 and B2AR FAP counter inactive.
Screening COc1ccc(NS(=O)(=O)c2cc3c4c(c2)CCN4C(=O)CC3)cc1OC returned ABHD5-PLIN5 inh -4, NOD2 RIPK2 PPI -3, TLR9-MyD88 inh 9 and B2AR ag 3.
For CCCNC(=O)C1(C)CCCN(C(=O)C2(c3ccc(Cl)cc3)CCCC2)C1 (configuration not stated) the results were ABHD5-PLIN5 inh -4 and NOD2 RIPK2 PPI 8.
Screening CCN1C(=O)/C(=C\c2ccco2)C(C(=O)OC)=C1C returned TLR4-MyD88 BLA 0, ABHD5-PLIN5 inh -1, NOD2 RIPK2 PPI 0, Dynein cargo inh 0.17, TLR9-MyD88 inh 5 and B2AR ag -4.
For COc1cc(/C=C2/C(=O)NN(c3cccc(F)c3)C2=O)ccc1OC(=O)c1ccco1 the results were TLR4-MyD88 BLA -14, ABHD5-PLIN5 inh -4, NOD2 RIPK2 PPI -9, Dynein cargo inh -0.67, TLR9-MyD88 inh 5, B2AR ag 47*, Beta2AR ag CP1 114 and B2AR FAP counter inactive.
Screening COc1cccc(OC)c1C(=O)Nc1ccc(NC(=O)c2ccco2)cc1 returned TLR4-MyD88 BLA -4, ABHD5-PLIN5 inh -3, NOD2 RIPK2 PPI 2, Dynein cargo inh 0.75, TLR9-MyD88 inh 7, B2AR ag -10, Beta2AR ag CP1 99 and B2AR FAP counter inactive.
Screening COc1ccccc1NS(=O)(=O)c1cccc(NC(=O)c2nc3nc(C)cc(C)n3n2)c1 returned TLR4-MyD88 BLA -3, ABHD5-PLIN5 inh -3, NOD2 RIPK2 PPI -2, Dynein cargo inh -0.26, TLR9-MyD88 inh -8, B2AR ag -2, Beta2AR ag CP1 136 and B2AR FAP counter inactive.
`C[C@H](CO)N1C[C@H](C)[C@H](CN(C)S(=O)(=O)c2ccc(F)cc2)OCc2cnnn2CCCC1=O` gave ABHD5-PLIN5 inh -6, NOD2 RIPK2 PPI 6 and TLR9-MyD88 inh -11.
Screening C[C@H]1CN([C@@H](C)CO)C(=O)CCCn2nncc2CO[C@@H]1CN(C)Cc1cccc(C(=O)O)c1 returned ABHD5-PLIN5 inh 10 and NOD2 RIPK2 PPI 3.
CN(C)CCNC(=O)/C(=C/c1ccc(-c2cccc(Cl)c2)o1)NC(=O)c1ccccc1 was read as TLR4-MyD88 BLA -16, ABHD5-PLIN5 inh -6, NOD2 RIPK2 PPI 5, Dynein cargo inh -0.23, TLR9-MyD88 inh -3 and B2AR ag 2.
